Compound activity deposited in PubChem by several laboratories.
AP complement = alternative complement pathway inhibitors, primary screen, biochemical, ELISA, human serum, orthogonally pooled compounds; inhibition, % at 5 µM; LPS-coated ELISA, C3 deposition; tested in compound mixtures; actives 0.08% (n = 62,000);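 active = inhibition above 30% in each of the two pooled mixtures holding the compound, so the lower value exceeds 30%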;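 note: 0% = serum in Mg-EGTA without compound and 100% = EDTA serum blank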
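Assay system: human serum alternative complement pathway, C3 deposition on LPS-coated wells; Dosing: 5 µM per compound in ten-compound mixtures; Detection: Anti-C3 ELISA, OD 450 nm; Buffer or medium: Mg2+-EGTA GVB++ buffer containing human serum at 1:15 dilution; Timing: 1 h at 37 °C; Replication: two different pools per compound.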
DAT uptake mod = changed hDAT dopamine uptake under cocaine IC80, either direction, primary screen, cocaine antagonist project, cell-based, LLC-PK1 hDAT, [14C]-dopamine uptake, MLSMR | Sodium-dependent dopamine transporter (Homo sapiens), Q01959 | LLC-PK1 hDAT cells, [14C]-dopamine uptake with cocaine IC80; actives deviate in either direction | B-score at 10 µM | actives 1.3% (n = 110,000);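 active = Z score or B-score, a plate-position-corrected score, falls beyond the plate's 99.7% confidence bounds, in either direction; inactive = both scores lie inside the 99.7% bounds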;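 note: scored against the spread of the other compound wells on the same plate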
WNV NS2B-NS3 inh = inhibitors of WNV NS2B-NS3 protease, primary screen, biochemical, fluorogenic substrate. Genome polyprotein (West Nile virus), P06935. fluorogenic substrate Ex360/Em465; hits give low values. z-score (test concentration not listed). actives 0.18% (n = 65,000). AID 577, 2007; in the data active = z-score below about -3
D1 mod = D1 CRE-luciferase signal change, two-sided – cell-based, HEK293 D1, dopamine EC30, D1 allosteric modulator project, primary screen; D(1A) dopamine receptor (Homo sapiens), P21728; B-score at 10 µM; dopamine EC30 potentiation; actives deviate in either direction; actives 5.9% (n = 58,000);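 active = luminescence count or its row- and column-corrected plate score outside the 99.7% band of the plate's sample wells, on either side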
Target sequence (P21728 whole entry, looked up): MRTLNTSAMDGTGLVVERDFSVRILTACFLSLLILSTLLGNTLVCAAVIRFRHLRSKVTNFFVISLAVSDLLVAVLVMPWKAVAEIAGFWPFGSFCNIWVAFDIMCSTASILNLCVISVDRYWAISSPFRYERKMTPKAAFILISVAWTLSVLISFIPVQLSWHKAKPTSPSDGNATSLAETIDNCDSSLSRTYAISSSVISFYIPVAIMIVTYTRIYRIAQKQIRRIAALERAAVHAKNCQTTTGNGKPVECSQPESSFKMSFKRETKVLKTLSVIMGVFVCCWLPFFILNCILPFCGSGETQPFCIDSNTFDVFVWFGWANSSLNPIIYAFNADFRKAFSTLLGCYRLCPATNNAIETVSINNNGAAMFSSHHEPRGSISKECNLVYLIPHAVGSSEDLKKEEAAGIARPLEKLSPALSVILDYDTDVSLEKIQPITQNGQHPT
An asterisk follows results filed as active; x = no result given. The full list was thinned out, with hits kept by preference.

SMILES	AP complement	DAT uptake mod	WNV NS2B-NS3 inh	D1 mod
Cc1cc(NCCCn2ccnc2)n2ncc(-c3ccccc3)c2n1	11	0.44	-0.13	-6.4*
CCOc1ccc(Cl)cc1S(=O)(=O)N1CCCC1	10	0.41	-0.4	-1.5
CC(C)Cc1nc2oc3c(NCc4cccnc4)ncnc3c2c2c1CCC2	-8	0.71	-0.19	4.8*
Cc1ccc(Cl)cc1NC(=O)CC(O)(C(F)(F)F)C(F)(F)F	13	-2.4	-0.61	-4.2*
CCOc1ccc(CC(=O)C2C(=O)CC(C)(C)CC2=O)cc1OCC	x	-0.012	x	x
Cc1ccc(CNC(=O)Cn2c([N+](=O)[O-])cnc2C)cc1	x	-0.41	x	x
Cc1cccc(-n2ncc3c(N4CCC(C)CC4)ncnc32)c1	3	0.11	0.64	-4.3*
CCOc1ccc(-c2noc(CCCC(N)=O)n2)cc1OC	x	-0.73	x	x
C/C=C\C=C/C(=O)Nc1cccc(C2=NOC3(C2)C[C@H](C(N)=O)N(C(=O)c2ccc(OC)cc2)C3)c1 (stereo partly specified)	x	0.0083	x	x
COc1ccc(C(=O)Nc2ccc(Cl)cc2C(=O)NCc2ccco2)cc1	x	-0.55	x	x
CC(=O)Nc1ccc2nc(-c3ccncc3)[nH]c2c1	x	0.34	x	x
COc1ccc([N+](=O)[O-])cc1NC(=S)NC(NC(=O)C(c1ccccc1)c1ccccc1)C(Cl)(Cl)Cl (stereo unspecified)	x	-1.7	x	x
Cn1cccc1/C=N/n1cnnc1	x	2.8*	-0.21	x
CCOC(=O)CC1C(=O)NCCN1C(=O)c1cccc(C(F)(F)F)c1 (stereo unspecified)	x	-0.51	x	x
O=C(Nc1ccc(F)c(F)c1)c1ccc2c(c1)OCO2	-4	-0.031	-0.2	-1.7
COc1ccc(CCN(C(=O)c2cccc(F)c2)C2CC(=O)N(c3ccc(OC)cc3)C2=O)cc1 (stereo unspecified)	x	-0.056	x	x
CCCCNC(=O)CSc1nnc(Cc2ccccc2)n1CC	x	1	x	x
Cc1ccc(Cn2nnc3c(=O)[nH]c(C4CCN(S(=O)(=O)c5ccccc5)CC4)nc32)cc1	17	2.9*	-0.38	-1.2
O=C(Nc1nnc(C2CCCCC2)s1)c1ccco1	11	-1.7*	-1.1	0.018
CC(NC(=O)c1ccco1)c1cccc2ccccc12 (stereo unspecified)	x	-0.87	x	x
O=C(CCN1CCCCC1)c1ccc2c(c1)OCCO2	9	4.8*	-0.59	-0.76
O=C(c1ccc2nc(N3CCOCC3)sc2c1)N1CCC(Cc2ccccc2)CC1	x	0.6	x	x
O=C(CCn1c(=O)oc2ccccc21)N1CCN(c2ccccc2Cl)CC1	-17	3.4*	0.06	1.4
CCC(=O)Nc1nonc1-c1nc2ccccc2n1Cc1cccc2ccccc12	x	-0.072	x	x
Cn1c2c(c(=O)n(C)c1=O)C(c1cc3c(cc1Br)OCO3)CC(=O)N2 (stereo unspecified)	32*	x	1.3	x
SMILES	AP complement	DAT uptake mod	WNV NS2B-NS3 inh	D1 mod
Nc1c(NCCC2=CCCCC2)c(=O)[nH]c(=O)n1Cc1ccccc1	3	x	0.26	x
C[C@@H]1C=C(C(=O)NCc2ccccc2)O[C@H](OCc2ccc(CO)cc2)C1	x	-0.83	x	x
Cc1onc(-c2ccccc2Cl)c1C(=O)N1CCN(c2ccccc2)CC1	15	-1.4	-0.24	-2.4*
Cn1c(C(=O)NCCCN2CCN(c3ccccc3F)CC2)cc2c(=O)n(C)c3ccccc3c21	5	1.3	0.49	-2.6*
Cc1cc(C)n(CC(O)CN2c3ccccc3Sc3ccccc32)n1 (stereo unspecified)	x	1.2	-0.32	0.38
Cc1ccc2nc(SCC(=O)c3cc(C)n(C)c3C)[nH]c2c1	x	1.1	x	x
CCCCOC(=O)C1=C(C)Nc2ncnn2C1c1cc(OC)ccc1OC (stereo unspecified)	20	1.7	-0.68	0.13
Cc1cc(=O)n2nc(-c3ccccc3)sc2c1C#N	2	2.5*	-0.41	1.1
CCOC(=O)c1c(CN(CC)CC)oc2cc(Br)c(O)cc12	5	4.1*	1.6	2.5
CCC(=O)N1CCN(c2ccc(NC(=O)c3cc4ccccc4o3)cc2Cl)CC1	10	0.44	1.2	-3.9*
Nc1ccc(S(=O)(=O)c2ccc(Cl)cc2)cc1	x	-3.1*	x	x
Cc1cc(C)n(-c2ccc(C(=O)Nc3ccccn3)cc2)n1	17	0.46	-0.8	-4.1*
Cc1csc(NC(=O)c2cc3c(s2)CCCC3)n1	x	3.2*	x	x
Cc1nnsc1C(=O)NC1CCCCC1	x	-0.67	x	x
Nc1c(S(=O)(=O)c2cccs2)c2nc3ccccc3nc2n1/N=C/c1cccc(O)c1	19	0.43	1.1	-0.038
CCN(CC)C(=O)COc1ccc(-c2nnc(N3CCCCC3)c3ccccc23)cc1	12	2.2	0.17	-0.59
CCOC(=O)c1[nH]c2ccc(OC)cc2c1NC(=O)c1ccc2c(c1)OCO2	1	0.35	0.61	x
CC(C)(C)n1nnnc1C(c1cccs1)N(Cc1ccc(Cl)cc1)CC1CCCO1 (stereo unspecified)	x	-0.14	x	x
CCN1CCN(c2cc(C)c3cc(NC(=O)c4ccc(Br)o4)ccc3n2)CC1	23	0.62	-0.1	-2.5*
CC(C)(CO)Nc1ccc([N+](=O)[O-])cc1[N+](=O)[O-]	x	-2.6*	x	x
O=C(O)CCCN=CC1=C(O)C(C(=O)c2ccccc2)CCC1=O (stereo unspecified)	x	1.8*	x	x
COc1ccc(C2CC(c3ccccc3)Nc3nc(N)nn32)cc1 (stereo unspecified)	x	2.5*	-0.28	x
CC(C)(C)c1ccc(Cn2nnc3c(=O)[nH]c(C4CCCN(C(=O)Cc5cccs5)C4)nc32)cc1 (stereo unspecified)	11	0.58	-0.97	0.6
COc1ccccc1NC(=O)c1ccc(NS(=O)(=O)c2c(C)noc2C)cc1	18	-0.98	-1.2	0.036
CCCCCNC(=O)c1ccc2c(=O)n(CCOC)c(=O)[nH]c2c1	x	0.24	x	x
Cc1cc(C)n2nc(Nc3ccccc3)cc2n1	4	1.4	-0.92	0.43
O=C(O)c1ccc(N2Cc3ccccc3C2)cc1O	x	1.3	x	x
Cc1ccc(Cn2nnc3c(=O)[nH]c(C4CCN(C(=O)Cc5cccs5)CC4)nc32)cc1	15	3.4*	-0.63	-0.022
Cc1cc(C)c2c3c(c(-c4ccccc4)n2n1)c(=O)n(C)c(=O)n3C	2	x	0.46	5.6*
